From ChEMBL document CHEMBL4014270, “Aedes aegypti Larvicidal Sesquiterpene Alkaloids from Maytenus oblongata” (J Nat Prod, 2017) come the findings set out here.

In data set [1] the test system is MRC5. As to the kind of experiment: Cytotoxicity against human MRC5 cells assessed as mortality at 1 ug/ml relative to control. It counts as cell-based. The gist of the method: (§1)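 MRC5 cells (normal lung tissue from a fetus), exposed to the test material at 1 or 10 μg/mL, with mortality scored against control. The method follows a previously published cytotoxicity procedure, with docetaxel as positive control.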

The subject of data set [2] is Aedes aegypti. As to the kind of experiment: Larvicidal activity against Aedes aegypti Paea assessed as mortality after 24 hrs by tube assay. It counts as functional. As to conditions: read-out: LD50 (the source's name). The gist of the method:
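Tube assay on late third- or early fourth-instar larvae of the insecticide-susceptible Paea strain, kept at 28 ± 2 °C and 80 ± 20% RH. Compound in ethanol was added at five concentrations from 1 to 10 μg/mL, 10 tubes of 5 larvae each, in distilled water, with ethanol controls.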

Data set [3] relates to MRC5. The experiment in a line: Cytotoxicity against human MRC5 cells assessed as mortality at 10 ug/ml relative to control. Type of data set: cell-based. The gist of the method: as §1
The subject of data set [4] is Aedes aegypti. As to the kind of experiment: Larvicidal activity against Aedes aegypti Cayenne assessed as mortality at 50 ug/ml after 24 hrs by tube assay relative to control. Type of data set: functional.
Data set [5] relates to Aedes aegypti. As to the kind of experiment: Larvicidal activity against Aedes aegypti Paea assessed as mortality at 50 ug/ml after 24 hrs by tube assay relative to control. It counts as functional.

For orientation: mortality means the percentage killed. On to `CC(=O)OC[C@]12[C@H](OC(=O)c3ccccc3)[C@H](OC(=O)c3ccccc3)[C@H]3OC(=O)C(C)(O)CCc4ncccc4C(=O)OC[C@@]4(C)O[C@@]1([C@H]3C)[C@@H](OC(C)=O)[C@@H]4C(=O)[C@@H]2OC(C)=O` (stereo partly drawn), for which the mortality in the data set with MRC5 [1] is 18%; with MRC5 [3], 21%. Further, the LC50 in the data set with Aedes aegypti [2] was determined as 2.7 µM.
The matching figures for `CC(=O)OC[C@]12[C@H](OC(C)=O)[C@H](OC(=O)c3ccccc3)[C@H]3OC(=O)C(C)(O)CCc4ccncc4C(=O)OC[C@@]4(C)O[C@@]1([C@H]3C)[C@@H](OC(C)=O)[C@@H]4[C@@H](OC(C)=O)[C@@H]2OC(C)=O` (stereo partly drawn): 15%, 17% and > 10 µM.
As for `CC1(C)[C@H](C(=O)O[C@H](C#N)c2cccc(Oc3ccccc3)c2)[C@@H]1C=C(Br)Br` [DELTAMETHRIN], the mortality at 50 µg/mL stood at 26% in the data set on Aedes aegypti [4] and 100% with Aedes aegypti [5].
Consider `C[C@H]1C(=O)CC[C@@H]2[C@]1(C)CC[C@H]1[C@@]2(C)C[C@H](O)[C@@]2(C)[C@@H]3CC(C)(C)CC[C@]3(C)[C@@H](O)C[C@]12C`, for which the mortality in the data set with MRC5 [1] is listed as 16%; in the data set with MRC5 [3], 48%. The LC50 in the data set on Aedes aegypti [2] was > 10 µM.
For `CC(=O)OC[C@]12[C@H](OC(=O)c3ccccc3)[C@H](OC(C)=O)[C@H]3OC(=O)C(C)(O)CCc4ncccc4C(=O)OC[C@@]4(C)O[C@@]1([C@H]3C)[C@@H](OC(C)=O)[C@@H]4C(=O)[C@@H]2OC(C)=O` (stereo partly drawn), the mortality in the data set on MRC5 [1] and in the data set with MRC5 [3] was 15% throughout. Besides, the LC50 in the data set with Aedes aegypti [2] was 9.4 µM.
Consider `CC(=O)OC[C@]12[C@H](OC(C)=O)[C@H](OC(C)=O)[C@H]3OC(=O)C(C)(O)CCc4ncccc4C(=O)OC[C@@]4(C)O[C@@]1([C@H]3C)[C@@H](OC(C)=O)[C@@H]4C(=O)[C@@H]2OC(C)=O` (stereo partly drawn), for which the mortality in the data set on MRC5 [1] turned out to be 24%; with MRC5 [3] it was 38%. Besides, the LC50 in the data set on Aedes aegypti [2] is > 10 µM.
On to `CC(=O)O[C@@]12CO[C@@H]1C[C@H](O)[C@@]1(C)C(=O)[C@H](O)C3=C(C)[C@@H](OC(=O)[C@H](O)[C@@H](NC(=O)OC(C)(C)C)c4ccccc4)C[C@@](O)([C@@H](OC(=O)c4ccccc4)[C@H]21)C3(C)C` [DOCETAXEL ANHYDROUS], for which the mortality with MRC5 [1] amounted to 0.0005%.
